Source: ChEMBL document CHEMBL2016460, “Synthesis, biological evaluation, and molecular docking studies of 2,6-dinitro-4-(trifluoromethyl)phenoxysalicylaldoxime derivatives as novel antitubulin agents” (Bioorg Med Chem, 2012)

Key:
HepG2 = test: Antiproliferative activity against human HepG2 cells after 48 hrs by MTT assay; type: functional, cell-based; conditions: HepG2, 48 h
How it was run: (§1)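 Cells were seeded into 96-well plates in complete medium and preincubated 24 h at 37 °C, 5% CO2. Compounds at preset concentrations were added to six wells, with colchicine and CA-4 run alongside as references, and exposed for 48 h. MTT (2.5 mg mL^-1 in PBS) was added for 4 h, followed by SDS/isobutyl alcohol/HCl extraction overnight at 37 °C. OD was read at 570 nm, with three replicate wells per concentration.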

[1] = Inhibition of bovine tubulin polymerization after 20 mins by spectrophotometry; design: species or system Bos taurus
How it was run: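 Tubulin was preincubated in glutamate buffer at 30 °C and then cooled to 0 °C. GTP was added, samples were moved to 0 °C cuvettes and warmed to 30 °C, and assembly was followed turbidimetrically in a recording spectrophotometer. IC50 was taken as the concentration inhibiting the extent of assembly by 50% after 20 min.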

MCF7 [2] = test: Antiproliferative activity against human MCF7 cells after 48 hrs by MTT assay; type: functional, cell-based; conditions: MCF7, 48 h; how it was run: as §1
A549 = test: Antiproliferative activity against human A549 cells after 48 hrs by MTT assay; type: functional, cell-based; conditions: A549, 48 h; how it was run: as §1
MCF7 [3] = test: Induction of apoptosis in human MCF7 cells assessed as early apoptotic cells at 0.01 uM incubated for 24 hrs by Annexin-V-FITC/PI staining based flow cytometry (reference value: 7.4 %); type: functional
MCF7 [4] = test: Induction of apoptosis in human MCF7 cells assessed as early apoptotic cells at 0.05 uM incubated for 24 hrs by Annexin-V-FITC/PI staining based flow cytometry (reference value: 7.4 %); type: functional
MCF7 [5] = test: Induction of apoptosis in human MCF7 cells assessed as late apoptotic cells at 0.05 uM incubated for 24 hrs by Annexin-V-FITC/PI staining based flow cytometry (reference value: 3.17 %); type: functional
MCF7 [6] = test: Induction of apoptosis in human MCF7 cells assessed as early apoptotic cells at 0.25 uM incubated for 24 hrs by Annexin-V-FITC/PI staining based flow cytometry (reference value: 7.4 %); type: functional
MCF7 [7] = test: Induction of apoptosis in human MCF7 cells assessed as late apoptotic cells incubated for 24 hrs by Annexin-V-FITC/PI staining based flow cytometry; type: functional, cell-based
MCF7 [8] = test: Induction of apoptosis in human MCF7 cells assessed as late apoptotic cells at 0.25 uM incubated for 24 hrs by Annexin-V-FITC/PI staining based flow cytometry (reference value: 3.17 %); type: functional
MCF7 [9] = test: Induction of apoptosis in human MCF7 cells assessed as late apoptotic cells at 0.01 uM incubated for 24 hrs by Annexin-V-FITC/PI staining based flow cytometry (reference value: 3.17 %); type: functional

Row | SMILES | IC50 (HepG2) [µM] | IC50 [1] [µM] | IC50 (MCF7 [2]) [µM] | IC50 (A549) [µM] | Activity (MCF7 [3]) [%] | Activity (MCF7 [4]) [%] | Activity (MCF7 [5]) [%] | Activity (MCF7 [6]) [%] | Activity (MCF7 [7]) | Activity (MCF7 [8]) [%] | Activity (MCF7 [9]) [%]
1 | COc1ccc(/C=C\c2cc(OC)c(OC)c(OC)c2)cc1O [COMBRETASTATIN A4] | 0.19 | 0.7 | 0.41 | 0.09 | – | – | – | – | – | – | –
2 | O=[N+]([O-])c1cc(C(F)(F)F)cc([N+](=O)[O-])c1Oc1c(Br)cc(Br)cc1/C=N/OCc1ccc(Cl)cc1Cl | 1.05 | 15.7 | 2.09 | 6.19 | – | – | – | – | – | – | –
3 | O=[N+]([O-])c1cc(C(F)(F)F)cc([N+](=O)[O-])c1Oc1c(Cl)cc(Cl)cc1/C=N/OCc1ccc(Cl)cc1Cl | 0.94 | 6.18 | 1.03 | 1.42 | – | – | – | – | – | – | –
4 | O=[N+]([O-])c1cc(C(F)(F)F)cc([N+](=O)[O-])c1Oc1c(Br)cc(Br)cc1/C=N\OCc1ccccc1F | 1.1 | 4.53 | 0.88 | 1.56 | – | – | – | – | – | – | –
5 | O=[N+]([O-])c1cc(C(F)(F)F)cc([N+](=O)[O-])c1Oc1ccc(Cl)cc1/C=N\OCc1ccc(Cl)cc1Cl | 1.28 | 7.54 | 1.14 | 3.44 | – | – | – | – | – | – | –
6 | O=[N+]([O-])c1cc(C(F)(F)F)cc([N+](=O)[O-])c1Oc1c(Br)cc(Br)cc1/C=N\OCc1ccccc1Cl | 2.45 | 18.1 | 2.32 | 4.12 | – | – | – | – | – | – | –
7 | O=[N+]([O-])c1cc(C(F)(F)F)cc([N+](=O)[O-])c1Oc1ccccc1/C=N\OCc1ccccc1F | 0.68 | 3.06 | 0.7 | 0.86 | 17.32 | 27.64 | 7.72 | 34.51 | Dose-dependent effect | 9.65 | 4.46
8 | O=[N+]([O-])c1cc(C(F)(F)F)cc([N+](=O)[O-])c1Oc1c(Cl)cc(Cl)cc1/C=N\OCc1ccccc1F | 0.82 | 3.65 | 0.8 | 1.23 | – | – | – | – | – | – | –
9 | COc1cc2c(c(OC)c1OC)-c1ccc(OC)c(=O)cc1[C@@H](NC(C)=O)CC2 [COLCHICINE] | 0.23 | 1.72 | 0.53 | 0.75 | – | – | – | – | – | – | –
10 | O=[N+]([O-])c1cc(C(F)(F)F)cc([N+](=O)[O-])c1Oc1c(Cl)cc(Cl)cc1/C=N/OCc1ccccc1Cl | 1.12 | 16.1 | 1.96 | 2.16 | – | – | – | – | – | – | –
11 | O=[N+]([O-])c1cc(C(F)(F)F)cc([N+](=O)[O-])c1Oc1ccccc1/C=N/OCc1ccc(Cl)cc1Cl | 1.02 | 4.08 | 0.94 | 1.61 | – | – | – | – | – | – | –

Second part, led by results:

Row | IC50 (HepG2) [µM] | IC50 [1] [µM] | IC50 (MCF7 [2]) [µM] | IC50 (A549) [µM] | SMILES | Activity (MCF7 [3]) [%] | Activity (MCF7 [4]) [%] | Activity (MCF7 [5]) [%] | Activity (MCF7 [6]) [%] | Activity (MCF7 [7]) | Activity (MCF7 [8]) [%] | Activity (MCF7 [9]) [%]
12 | 1.17 | 6.92 | 1.1 | 1.43 | O=[N+]([O-])c1cc(C(F)(F)F)cc([N+](=O)[O-])c1Oc1ccccc1/C=N/OCc1ccccc1Cl | – | – | – | – | – | – | –
13 | 1.79 | 30.9 | 1.22 | 3.41 | O=[N+]([O-])c1cc(C(F)(F)F)cc([N+](=O)[O-])c1Oc1ccc(Cl)cc1/C=N\OCc1ccccc1 | – | – | – | – | – | – | –
14 | 1.02 | 7.07 | 1.11 | 2.57 | O=[N+]([O-])c1cc(C(F)(F)F)cc([N+](=O)[O-])c1Oc1ccc(Cl)cc1/C=N\OCc1ccccc1F | – | – | – | – | – | – | –
15 | 1.48 | 18 | 1.83 | 2.15 | O=[N+]([O-])c1cc(C(F)(F)F)cc([N+](=O)[O-])c1Oc1c(Br)cc(Br)cc1/C=N\OCc1ccccc1 | – | – | – | – | – | – | –
16 | 1.51 | 9.05 | 3.95 | 5.03 | O=[N+]([O-])c1cc(C(F)(F)F)cc([N+](=O)[O-])c1Oc1ccc(Cl)cc1/C=N\OCc1ccccc1Cl | – | – | – | – | – | – | –
17 | 1.07 | 7.06 | 1.34 | 2.06 | O=[N+]([O-])c1cc(C(F)(F)F)cc([N+](=O)[O-])c1Oc1ccc(Br)cc1/C=N\OCc1ccc(Cl)cc1Cl | – | – | – | – | – | – | –
18 | 1.12 | 9.02 | 1.21 | 1.45 | O=[N+]([O-])c1cc(C(F)(F)F)cc([N+](=O)[O-])c1Oc1c(Cl)cc(Cl)cc1/C=N\OCc1ccccc1 | – | – | – | – | – | – | –
19 | 1.33 | 14 | 1.33 | 1.47 | O=[N+]([O-])c1cc(C(F)(F)F)cc([N+](=O)[O-])c1Oc1ccccc1/C=N\OCc1ccccc1 | – | – | – | – | – | – | –
20 | 1.18 | 15.4 | 1.15 | 2.24 | O=[N+]([O-])c1cc(C(F)(F)F)cc([N+](=O)[O-])c1Oc1ccc(Br)cc1/C=N\OCc1ccccc1 | – | – | – | – | – | – | –
21 | 0.89 | 6.9 | 1.12 | 1.28 | O=[N+]([O-])c1cc(C(F)(F)F)cc([N+](=O)[O-])c1Oc1ccc(Br)cc1/C=N\OCc1ccccc1F | – | – | – | – | – | – | –
22 | 1.24 | 13.2 | 2.84 | 3.43 | O=[N+]([O-])c1cc(C(F)(F)F)cc([N+](=O)[O-])c1Oc1ccc(Br)cc1/C=N/OCc1ccccc1Cl | – | – | – | – | – | – | –
